Data reported in ChEMBL document CHEMBL1135893, “Synthesis and mode of action of hydrophobic derivatives of the glycopeptide antibiotic eremomycin and des-(N-methyl-D-leucyl)eremomycin against glycopeptide-sensitive and -resistant bacteria” (J Med Chem, 2002).
pIC50: −log10 of the molar value.

Assays:
[1] = test system: Enterococcus faecium; assay: Antibacterial activity evaluated as minimum inhibitory concentration against 569 Enterococcus faecium (GRE); format: functional
In short: (§1)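 Broth microdilution in Mueller Hinton broth per NCCLS procedure; repeat results usually identical, always within 2-fold. GISA strains 3797 (HIP-5836 New Jersey) and 3798 (HIP-5827 Michigan); 533 S. epidermidis and 602 S. haemolyticus are clinical isolates; vancomycin-resistant enterococci have confirmed genotype.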

[2] = test system: Enterococcus faecalis; assay: Antibacterial activity evaluated as minimum inhibitory concentration against 559 Enterococcus faecalis (GSE); format: functional; parameters: unit not given beside the values; in short: as §1
[3] = test system: Enterococcus faecalis; assay: Antibacterial activity evaluated as minimum inhibitory concentration against 560 Enterococcus faecalis (GRE); format: functional; in short: as §1
[4] = test system: Enterococcus faecium; assay: Antibacterial activity evaluated as minimum inhibitory concentration against 568 Enterococcus faecium (GSE); format: functional; in short: as §1
[5] = test system: Staphylococcus aureus; assay: Antibacterial activity evaluated as minimum inhibitory concentration against 3797 Staphylococcus aureus (GISA); format: functional; parameters: unit not given beside the values; in short: as §1
[6] = test system: Staphylococcus aureus; assay: Antibacterial activity evaluated as minimum inhibitory concentration against 3798 Staphylococcus aureus (GISA); format: functional; parameters: unit not given beside the values; in short: as §1
[7] = test system: Staphylococcus epidermidis; assay: Antibacterial activity evaluated as minimum inhibitory concentration against 533 Staphylococcus epidermidis; format: functional; in short: as §1
[8] = test system: Nucleic Acid; assay: Inhibition of the peptidoglycan synthesis in the absence of dipeptide bonding using UDP-MurNAc-pentapeptide; format: nucleic-acid assay
In short: (§2)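 Peptidoglycan synthesis run on filter plates with E. coli OV58 (pTA9) membranes, UDP-MurNAc-pentapeptide or UDP-MurNAc-tetrapeptide plus UDP-N-acetyl-[14C]-D-glucosamine as substrates; radiolabel incorporation into peptidoglycan measured. IC50 from at least six drug concentrations in duplicate, fitted by four-parameter logistic nonlinear regression.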

[9] = test system: Nucleic Acid; assay: Inhibition of the peptidoglycan synthesis in the absence of dipeptide bonding using UDP-MurNAc-tetrapeptide; format: nucleic-acid assay; in short: as §2
[10] = test system: Nucleic Acid; assay: Ratio UDP-MurNAc-tetrapeptide to UDP-MurNAc-Pentapeptide; format: nucleic-acid assay
[11] = test system: Staphylococcus haemolyticus; assay: Antibacterial activity evaluated as minimum inhibitory concentration against 602 Staphylococcus haemolyticus; parameters: unit not given beside the values

MIC [1]: 8
MIC [2]: 4
MIC [3]: 8
MIC [4]: 4
MIC [5]: 8
MIC [6]: 8
MIC [7]: 4
pIC50 [8]: 5.11
pIC50 [9]: 5.04
Ratio [10]: 1.2
SMILES: C[C@H]1O[C@@H](O[C@@H]2[C@H](Oc3c4cc5cc3Oc3ccc(cc3Cl)[C@@H](O)[C@@H](N)C(=O)N[C@@H](CC(N)=O)C(=O)N[C@H]5C(=O)N[C@H]3C(=O)N[C@H](C(=O)N[C@H](C(=O)O)c5cc(O)cc(O)c5-c5cc3ccc5O)[C@H](O[C@H]3C[C@@](C)(N)[C@@H](O)[C@@H](C)O3)c3cccc(c3)O4)O[C@@H](CO)[C@H](O)[C@H]2O)C[C@@](C)(NCc2ccc(-c3ccc(Cl)cc3)cc2)[C@H]1O
MIC [11]: 4
